The source of these data is ChEMBL document CHEMBL3085707, “Solution-phase microwave assisted parallel synthesis of N,N'-disubstituted thioureas derived from benzoic acid: biological evaluation and molecular docking studies” (Eur J Med Chem, 2013).

Structures are written as SMILES. Calls of active or inactive are those of the source. The calls are words filed in the database; no cut-off is given here.

One assay deals with Candida tropicalis. In words: Antifungal activity against Candida tropicalis after 24 to 48 hrs by agar well diffusion method. In kind it is functional. A digest of the protocol:
(§1)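 Agar well diffusion: 20 mL inoculum added to molten potato dextrose agar and pour-plated, with 6 mm wells cut by cork borer after setting. Inhibition zone measured in mm and scored from + (<1 mm) to ++++ (>6 mm). 2% DMSO in screen medium was the negative control; fluconazole and terbinafine were separate positive controls.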

Another assay concerns Saccharomyces cerevisiae. The assay is described as follows: Antifungal activity against Saccharomyces cerevisiae after 24 to 48 hrs by agar well diffusion method. It is filed as functional. A digest of the protocol: as §1
(Agar diffusion results depend on both activity and mobility in agar.)

A further assay deals with Aspergillus flavus. The assay is described as follows: Antifungal activity against Aspergillus flavus after 24 to 48 hrs by agar well diffusion method. In kind it is functional. A digest of the protocol:
as §1

The next assay concerns Aspergillus niger. In words: Antifungal activity against Aspergillus niger after 24 to 48 hrs by agar well diffusion method. It is filed as functional. A digest of the protocol:
as §1

The test system of assay [1] is Radical scavenging activity. In words: Antioxidant activity assessed as DPPH free radical scavenging activity at 1 mM after 30 mins. In kind it is functional. On the technique in general: Loss of DPPH colour is used to gauge radical scavenging.
In assay [2] the target is Urease (Canavalia ensiformis) (UniProt P07374). In words: Competitive inhibition of jack bean urease by Lineweaver-Burk plot analysis. A digest of the protocol: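 Urease kinetics by the Weatherburn method: buffer of 100 mM urea, 1 mM EDTA, 10 mM K2HPO4 and 10 mM […] at pH 8.2, with enzyme at 5 U/mL and inhibitor, incubated 30 min at 37 °C. Inhibitor was used at 0, 0.05 and 0.5 mM. Vmax and Km were taken from Lineweaver-Burk plots.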
Urease (Canavalia ensiformis), sequence (P07374 whole entry, looked up): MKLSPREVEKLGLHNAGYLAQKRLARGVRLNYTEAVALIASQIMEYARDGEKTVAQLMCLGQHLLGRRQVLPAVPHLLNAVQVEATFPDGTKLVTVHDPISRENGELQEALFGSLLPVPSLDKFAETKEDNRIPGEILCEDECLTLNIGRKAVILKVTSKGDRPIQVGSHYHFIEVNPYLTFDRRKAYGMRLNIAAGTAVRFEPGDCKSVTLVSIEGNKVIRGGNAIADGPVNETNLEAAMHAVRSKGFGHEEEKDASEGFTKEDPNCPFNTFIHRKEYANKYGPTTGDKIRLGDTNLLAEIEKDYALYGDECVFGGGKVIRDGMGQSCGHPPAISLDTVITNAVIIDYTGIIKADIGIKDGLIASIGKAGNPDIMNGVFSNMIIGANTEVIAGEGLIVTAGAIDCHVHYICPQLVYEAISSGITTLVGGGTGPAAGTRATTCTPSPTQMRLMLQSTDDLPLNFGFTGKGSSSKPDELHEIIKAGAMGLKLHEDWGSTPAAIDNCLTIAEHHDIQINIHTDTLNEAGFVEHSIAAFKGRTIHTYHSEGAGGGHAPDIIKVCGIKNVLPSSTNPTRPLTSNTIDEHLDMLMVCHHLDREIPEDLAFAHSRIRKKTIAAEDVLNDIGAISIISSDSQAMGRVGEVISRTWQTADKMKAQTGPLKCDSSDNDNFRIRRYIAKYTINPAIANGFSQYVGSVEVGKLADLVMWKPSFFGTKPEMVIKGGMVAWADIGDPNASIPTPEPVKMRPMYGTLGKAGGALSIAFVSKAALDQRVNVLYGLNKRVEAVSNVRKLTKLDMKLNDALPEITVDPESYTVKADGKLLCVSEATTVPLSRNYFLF

The target of another assay is Urease (Canavalia ensiformis, UniProt P07374). The assay is described as follows: Inhibition of jack bean urease assessed as ammonia production after 30 mins by indophenol method. A digest of the protocol: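 Indophenol (Weatherburn) ammonia read-out. Enzyme (5 U/mL) and test compound in buffer of 100 mM urea, 1 mM EDTA, 10 mM K2HPO4 and 10 mM […] at pH 8.2, incubated 30 min at 37 °C. Phenol and alkali reagents (NaOH, 0.1% active chloride NaOCl) then added; absorbance read by microplate reader. Run in triplicate; thiourea and acetohydroxamic acid as reference inhibitors.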
Urease, sequence (P07374 whole entry): as the sequence (P07374 whole entry, looked up) above

Usually inhibition stands for the share of the control response that was lost under treatment. The term IC50 denotes the concentration that gives 50% inhibition. With `O=C(NC(=S)Nc1c(Cl)cc(Cl)cc1Cl)c1ccccc1`, the “inhibition zone (IZ)” value in the assay with Candida tropicalis, with Saccharomyces cerevisiae, in the assay with Aspergillus flavus and with Aspergillus niger was 3 mm in each case. The inhibition in assay [1] was found to be 19%. In assay [2], the inhibition entry was “Active”. The IC50 on Urease amounted to 1.67 µM.
